Bioassay records from PubChem BioAssay.
TNAP inh no acc: inhibitors of human TNAP without phosphate acceptor. purified TNAP, CDP-star luminescence, 30 min. P05186. 200,000 compounds, 0.26% hits. inhibition, % at 20 µM;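 active = tissue-nonspecific alkaline phosphatase inhibition above about 50% at 20 µM in the single-dose screen, limit read from the data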;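 also: 0% = DMSO negative control and 100% = EDTA positive control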
Target sequence (P05186 whole entry, looked up): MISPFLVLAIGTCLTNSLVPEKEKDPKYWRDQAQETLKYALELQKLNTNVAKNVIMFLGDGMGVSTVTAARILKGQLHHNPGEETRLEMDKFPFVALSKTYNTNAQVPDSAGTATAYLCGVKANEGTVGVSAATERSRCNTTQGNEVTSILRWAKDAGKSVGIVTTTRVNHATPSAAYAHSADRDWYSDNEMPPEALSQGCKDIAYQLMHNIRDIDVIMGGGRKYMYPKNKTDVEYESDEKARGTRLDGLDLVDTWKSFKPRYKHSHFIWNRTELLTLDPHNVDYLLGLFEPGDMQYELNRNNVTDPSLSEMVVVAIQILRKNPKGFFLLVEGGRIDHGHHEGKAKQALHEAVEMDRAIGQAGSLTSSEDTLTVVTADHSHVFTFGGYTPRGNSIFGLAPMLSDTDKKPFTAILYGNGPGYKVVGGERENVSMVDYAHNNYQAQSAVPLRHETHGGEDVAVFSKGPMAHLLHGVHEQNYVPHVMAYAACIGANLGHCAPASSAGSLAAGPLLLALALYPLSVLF
TNAP inh hiacc: blocks human TNAP under high phosphate acceptor concentration; P05186; purified TNAP, CDP-star luminescence, 1 M DEA; inhibition, % at 20 µM; 200,000 compounds, 0.03% hits; AID 1135;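 active = over 50% inhibition of tissue-nonspecific alkaline phosphatase at 20 µM in the single-dose screen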;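 also: plate controls were DMSO wells for no effect and EDTA-quenched wells as full inhibition for full effect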
Arbovirus inh: blocks arbovirus infection | arbovirus infection cell-based antiviral screen | inhibition, % at 10 µM | 200,000 compounds, 0.37% hits | AID 1251; in the data active = inhibition above about 30%
TNAP act hi DEA: TNAP (human) activation, high acceptor. P05186. purified TNAP, CDP-star luminescence, 1 M DEA, 30 min; hits give high values; 0 = EDTA background, 1 = DMSO-only activity. activation factor at 20 µM. 200,000 tested, under 10 active. AID 1136;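 active = activation factor at least 2 at 20 µM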
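system = human TNAP | amount = enzyme diluted 1/800 final | reagent = 100 µM CDP-star substrate | signal = luminescent substrate turnover signal | dosing = one dose, 20 µM | benchmarks = EDTA negative control, DMSO positive control | measure = activation factor | timing = 30 min reaction, room temperature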
PKD1 kinase inh: PKD1 (human) kinase inhibition; Q15139; PKD1 kinase fluorescence polarization assay; inhibition, % (concentration not given with the values); 200,000 compounds, 0.056% hits; AID 797; in the data active = inhibition above about 50%
Numbers without * were called inactive. Sampled rows, rich in hits. Any-hit rate of the full collection: about 0.72%.

SMILES | TNAP inh no acc | TNAP inh hiacc | Arbovirus inh | TNAP act hi DEA | PKD1 kinase inh
N/C(=N\OC(=O)COc1ccc(Cl)cc1)c1ccc(Cl)cc1 | -11.1 | -2.4 | 5.7 | 1 | -1.0
Cc1cc(C(=O)CSc2nnc(-c3ccco3)o2)c(C)n1Cc1ccco1 | -1.4 | -0.7 | 31.1* | 1 | -10.4
CC(=O)c1cc(CN2CCN(C3CCN(C(C)C)CC3)C(CCO)C2)cs1 (stereo not given) | -11.4 | -8.2 | 3.0 | 1.1 | 3.8
CN(Cc1ccc(OCC(O)CN2CCCCC2)cc1)Cc1ccnc2ccccc12 (stereo not given) | -8.9 | -7.8 | 7.5 | 1.1 | 2.7
CS(=O)(=O)C1=NSC2=NC(=O)/C(=C\c3ccc(-c4ccccc4)o3)C(=N)N21 | 11.2 | 5.1 | 59.8* | 0.9 | -11.6
O=c1c2ccccc2nc(SCc2ccc([N+](=O)[O-])cc2)n1-c1ccccc1 | -6.9 | -2.0 | -13.2 | 1 | -9.0
CCOc1ccc(C2CC(=O)n3nc(C45CC6CC(CC(C6)C4)C5)nc3S2)cc1OC (stereo not given) | 84.8* | -3.3 | -8.2 | 1 | -4.4
Cc1noc(C)c1COC(=O)c1cccc(N(C)C)c1 | -9.2 | -5.3 | -4.7 | 1.1 | 1.1
CCOc1ccc(S(=O)(=O)Nc2ccc(O)c(Sc3ncn[nH]3)c2)cc1 | 77.4* | 1.5 | -0.9 | 1 | 3.9
COC(=O)c1sc(N2CCN(c3ccc(Cl)cc3)CC2)nc1N | -25.5 | -2.6 | 4.0 | 1 | -1.4
COc1cc(C(=O)Nc2nc(-c3ccc(C)cc3)cs2)ccc1OCC(=O)N1CCOCC1 | -9.3 | -7.8 | 90.8* | 1.1 | -7.8
CC(C)S(=O)(=O)C1=NSC2=NC(=O)/C(=C\c3ccc(-c4cccc(C(=O)O)c4)o3)C(=N)N21 | 14.9 | 14.6 | 30.5* | 0.9 | 1.2
CS(=O)(=O)c1ccc2nc(NC(=O)c3cccc(NS(=O)(=O)c4ccc(F)c(F)c4)c3)sc2c1 | -13.1 | -1.2 | 64.7* | 1 | 3.8
N/C(COc1ncn(-c2ccccc2)n1)=N\S(=O)(=O)c1ccc(Cl)cc1Cl | 63.2* | 47.8 | -3.9 | 0.5 | -1.9
CC1CC(C)CN(c2nc(NCc3ccco3)nc(N)c2[N+](=O)[O-])C1 (stereo not given) | 4.8 | 7.4 | 32.9* | 0.9 | 13.9
CSCCC1NC(=O)N(C(C)C(=O)Nc2cc(Cl)cc(Cl)c2)C1=O (stereo not given) | -2.4 | -6.5 | -10.6 | 1.1 | 1.1
Fc1ccc(COc2ccc3ccccc3c2CNc2nn[nH]n2)cc1 | -6.2 | -1.3 | 2.1 | 1 | -8.2
CCOC(=O)c1ccc(NC(=O)c2ccc(C)c(S(=O)(=O)N3CCOCC3)c2)cc1 | -14.0 | -7.6 | 32.6* | 1.1 | -6.7
O=C(CC1c2ccccc2Oc2ccccc21)Nc1ccccc1C(F)(F)F | -9.7 | -4.1 | 7.1 | 1 | -6.3
Cc1[nH]c2ccccc2c1C(=O)CN1C(=O)NC2(CC(C)CC(C)(C)C2)C1=O (stereo not given) | 0.0 | 0.6 | -14.6 | 1 | -3.1
COc1ccc(C)cc1NC(=O)C1COc2ccccc2O1 (stereo not given) | -3.4 | -0.2 | 49.7* | 1 | -0.3
CCCn1c2c(c(O)c(C(=O)Nc3ncccc3O)c1=O)CCCC2 | -17.0 | -4.7 | -33.9 | 1 | -3.3
CC(C)CCNC(=O)C(C)N(C(=O)c1snc(C(N)=O)c1N)c1cnc2ccccc2c1 (stereo not given) | 61.9* | 3.1 | 1.1 | 1 | 3.0
O=c1/c(=C/c2cccc3ccccc23)sc2ncnn12 | 16.5 | -3.7 | 3.8 | 1 | -1.4
COc1ccc(-c2[nH]ncc2CN2CCN(Cc3cccs3)CC2)c(F)c1 | 62.6* | -4.9 | 3.6 | 1 | 3.3
SMILES | TNAP inh no acc | TNAP inh hiacc | Arbovirus inh | TNAP act hi DEA | PKD1 kinase inh
O=C(Nc1ccccc1C(=O)N1CCCC1)C1COc2ccccc2O1 (stereo not given) | -12.0 | -3.2 | 7.8 | 1 | 65.7*
O=c1c(Cl)c(N2CCN(c3ccc(F)cc3)CC2)cnn1C12CC3CC(CC(C3)C1)C2 | -26.7 | 1.4 | 37.0* | 1 | 4.4
CCOc1ccc(NS(=O)(=O)c2cc(OC)ccc2OC)cc1 | -8.2 | -2.5 | -0.6 | 1 | 0.2
Cc1[nH][nH]c(=O)c1C(c1cc([N+](=O)[O-])ccc1O)c1c(C)[nH][nH]c1=O | 79.3* | 77.4* | -23.1 | 0.2 | 1.7
O=C(NC1CCCCCC1)c1ccc(=O)n(Cc2ccccc2)n1 | -8.1 | 3.4 | 10.5 | 1 | 2.8
CC(C)(C)C(=O)CNCC(=O)C(C)(C)C | -5.6 | -5.6 | 1.5 | 1.1 | 11.6
CCC(=O)n1nc(-c2ccc(Cl)cc2)nc1SC | 60.5* | 0.3 | -5.7 | 1 | -6.8
Cc1cc(-c2nn(-c3ccccc3F)cc2CN2CCN(c3ccncc3)CC2)c(C)s1 | -11.6 | -10.0 | -15.0 | 1.1 | 1.0
N[C@@H](Cc1ccc(O)c(I)c1)C(=O)O | -9.5 | -2.7 | 12.7 | 1 | -0.5
COC(=O)C1=C(C)N(Cc2ccco2)C(=O)N[C@@H]1c1cccc(C(F)(F)F)c1 | -5.6 | -1.9 | 31.7* | 1 | 6.6
O=C(COC(=O)c1ccc(Cl)nc1)NCCC1=CCCCC1 | -7.4 | -4.8 | -1.1 | 1 | -12.0
COc1cc(/C=C2/SC(=S)N(CC3CCCO3)C2=O)ccc1O (stereo not given) | 36.2 | 55.8* | 7.2 | 0.4 | -5.5
Cc1ccccc1CSc1ccc2nnc(-c3ccccn3)n2n1 | -7.6 | -4.4 | 4.9 | 1 | -3.9
CN=c1scc(-c2ccco2)n1/N=C/c1ccc(O)c(O)c1 | 67.4* | 11.3 | -8.0 | 0.9 | -1.6
O=C(COC(=O)C1CC(=O)N(Cc2ccccc2)C1)Nc1ccccc1F (stereo not given) | -9.1 | -3.0 | 12.1 | 1 | 1.7
O=C(O)c1cnc(-c2ccccc2)nc1Sc1ccc(Cl)cc1 | 4.7 | -1.7 | 65.6* | 1 | -2.9
COCCNC(=O)c1ccccc1NC(=O)CCSc1ccccc1 | 1.6 | 3.1 | 0.2 | 1 | -6.8
Nc1ccn(Cc2ccc(F)cc2)n1 | -7.0 | -3.8 | 4.1 | 1 | -10.3
Oc1ccc(Cl)cc1-c1cc(-c2ccccc2)n[nH]1 | -90.2 | 2.1 | 32.8* | 1 | -5.7
C/C(=N\NC(=O)c1ccc([N+](=O)[O-])cc1Cl)c1ccccc1 | -6.3 | -4.6 | -2.7 | 1 | 1.0
CCOC(=O)C1C(=O)NC(c2ccccc2)=NC1c1ccc(Br)cc1 (stereo not given) | -12.9 | -1.7 | 20.9 | 1 | -0.5
CC(C)OC(=O)c1cc(NC(=O)c2nn(C)cc2Br)cc(C(=O)OC(C)C)c1 | -1.1 | -3.1 | -4.9 | 1 | -14.4
COc1ccc(OC)c(S(=O)(=O)Nc2ccc(O)c(Sc3ncn[nH]3)c2)c1 | 74.4* | 1.1 | 11.0 | 1 | -5.3
CC(C)C[C@H](NC(=O)c1nc[nH]c1C(=O)N1CCN(C(=O)OC(C)(C)C)CC1)C(=O)OC(C)(C)C | -1.7 | -6.5 | 32.5* | 1.1 | 12.8
Cc1n[nH]c(C)c1S(=O)(=O)N1CCOCC1 | 56.8* | 1.6 | -1.1 | 1 | -10.3
CC1CC(C)CN(CCOc2ccc(Br)cc2)C1 (stereo not given) | -11.2 | -0.5 | -7.6 | 1 | -3.4
CC(C)c1ccc(C2=C(O)c3ccccc3C(=O)C2=O)cc1 | -0.5 | 13.5 | 33.3* | 0.9 | -2.3
